Assay results published in ChEMBL document CHEMBL1800034, “A synthetic 7,8-dihydroxyflavone derivative promotes neurogenesis and exhibits potent antidepressant effect” (J Med Chem, 2010).
The source made the active and inactive calls. The rule behind the calls is not given here.

Tests used:
[1] = test system: Mus musculus; assay: Toxicity in C57BL/6J mouse assessed as pathological changes in spleen at 5 mg/kg, po for 3 weeks; assay type: organism-based; design: dose 5 mg/kg, route oral; details: in vivo, 504 h
In short: (§1)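 Mice were dosed orally at 5 mg/kg for 3 weeks, with saline-treated controls. Major organs were examined for pathological changes, and a complete blood count was done.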

[2] = test system: Mus musculus; assay: Induction of neurogenesis in C57BL/6J mouse hippocampus dentate gyrus assessed as progenitor cell proliferation at 5 mg/kg, po administered for 21 days by DAPI and BrdU staining based fluorescence microscopy; assay type: functional, organism-based; design: dose 5 mg/kg
In short: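 Adult male C57BL/6J mice were gavaged at 5 mg/kg for 21 days and then given BrdU at 50 mg/kg i.p. Mice were perfused with 4% paraformaldehyde 2 h later. Paraffin sections had citrate antigen retrieval and 2 N HCl treatment, then were stained with anti-BrdU-FITC at 4 °C for 16 h and with DAPI. BrdU-positive cells in the dentate gyrus were counted by fluorescence microscopy.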

[3] = test system: Mus musculus; assay: Toxicity in C57BL/6J mouse assessed as pathological changes in intestine at 5 mg/kg, po for 3 weeks; assay type: organism-based; design: dose 5 mg/kg, route oral; details: in vivo, 504 h; in short: as §1
[4] = target: BDNF/NT-3 growth factors receptor (Rattus norvegicus) (UniProt Q63604); assay: Agonist activity at TrkB in E17 rat primary rat cortical neurons assessed as AKT phosphorylation at Ser 473 at 10 nM after 15 mins by titration assay; assay type: functional
Chain of BDNF/NT-3 growth factors receptor (Rattus norvegicus) (Q63604 whole entry): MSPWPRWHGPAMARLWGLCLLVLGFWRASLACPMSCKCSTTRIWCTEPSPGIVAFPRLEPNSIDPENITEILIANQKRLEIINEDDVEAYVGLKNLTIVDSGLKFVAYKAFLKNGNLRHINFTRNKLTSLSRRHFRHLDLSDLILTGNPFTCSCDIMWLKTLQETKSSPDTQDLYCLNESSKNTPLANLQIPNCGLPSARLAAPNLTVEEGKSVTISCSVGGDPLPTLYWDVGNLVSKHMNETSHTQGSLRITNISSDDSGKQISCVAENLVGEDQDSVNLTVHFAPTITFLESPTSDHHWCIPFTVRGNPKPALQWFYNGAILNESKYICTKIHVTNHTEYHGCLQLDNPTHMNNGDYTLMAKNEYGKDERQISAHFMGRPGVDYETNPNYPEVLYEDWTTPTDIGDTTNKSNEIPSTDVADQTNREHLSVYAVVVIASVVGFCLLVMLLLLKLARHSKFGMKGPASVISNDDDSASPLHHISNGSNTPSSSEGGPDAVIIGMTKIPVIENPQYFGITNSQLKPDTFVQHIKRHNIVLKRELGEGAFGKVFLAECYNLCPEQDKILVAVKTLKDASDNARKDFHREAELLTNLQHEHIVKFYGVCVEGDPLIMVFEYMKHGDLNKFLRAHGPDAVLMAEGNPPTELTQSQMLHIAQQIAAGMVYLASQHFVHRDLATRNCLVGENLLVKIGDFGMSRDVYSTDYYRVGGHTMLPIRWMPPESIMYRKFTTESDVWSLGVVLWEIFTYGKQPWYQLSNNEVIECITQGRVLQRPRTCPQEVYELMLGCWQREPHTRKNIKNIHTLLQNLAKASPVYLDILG
In short: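 Primary cortical neurons were incubated with graded concentrations, starting at 10 nM, for 15 min. Phospho-Akt Ser473 was measured by sandwich ELISA on 20 µg of lysate. Data come from 2 replicated experiment sets, given as mean ± SEM. Comparisons used one-way ANOVA against control and Student's t-test between compounds.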

[5] = target: BDNF/NT-3 growth factors receptor (Rattus norvegicus) (UniProt Q63604); assay: Agonist activity at TrkB in E16 rat embryonic cortical neurons assessed as inhibition of glutamate-induced caspase 3 activation at 10 nM after 30 mins followed by 16 hrs of 50 uM glutamate-challenge by ELISA; assay type: functional
In short: (§2)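 Cortical neurons from E16 rat embryos were pretreated with the indicated compound concentrations for 30 min. They were then challenged with 50 µM glutamate for 16 h. Active caspase-3 in the lysates was measured by ELISA.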

[6] = test system: Mus musculus; assay: Agonist activity at TrkA in C57BL/6J mouse brain lysate assessed as TrkA phosphorylation at Y794 at 5 mg/kg, po administered for 21 days by immunoblotting; assay type: functional, organism-based; design: dose 5 mg/kg
In short: (§3)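 Adult male C57BL/6J mice, 8 per group, dosed orally by gavage once daily for 21 days; saline was the vehicle. Brain lysates were immunoblotted with anti-p-TrkA 794 and anti-p-TrkB 817.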

[7] = test system: Mus musculus; assay: Agonist activity at TrkB in C57BL/6J mouse brain assessed as TrkB 706 phosphorylation at 1 mg/kg, po at 1 hr by immunoblotting; assay type: functional, organism-based; design: dose 1 mg/kg
In short: (§4)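 C57BL/6J mice got a single oral dose of 1 mg/kg. Brains were collected at several time points, about 1 to 16 h after dosing. Lysates were immunoblotted for TrkB phosphorylation and for downstream Akt and MAPK phosphorylation.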

[8] = test system: Mus musculus; assay: Toxicity in C57BL/6J mouse assessed as pathological changes in liver at 5 mg/kg, po for 3 weeks; assay type: organism-based; design: dose 5 mg/kg, route oral; details: in vivo, 504 h; in short: as §1
[9] = test system: Mus musculus; assay: Toxicity in C57BL/6J mouse assessed as pathological changes in testis at 5 mg/kg, po for 3 weeks; assay type: organism-based; design: dose 5 mg/kg, route oral; details: in vivo, 504 h; in short: as §1
[10] = test system: HEK293; assay: Cytotoxicity against human HEK293 cells assessed as cell death at 50 to 50000 nM after 24 hrs by LDH assay; assay type: cell-based; details: hek293, 24 h, 50 µM
[11] = test system: Mus musculus; assay: Toxicity in C57BL/6J mouse assessed as pathological changes in heart at 5 mg/kg, po for 3 weeks; assay type: organism-based; design: dose 5 mg/kg, route oral; details: in vivo, 504 h; in short: as §1
[12] = target: BDNF/NT-3 growth factors receptor (Rattus norvegicus) (UniProt Q63604); assay: Agonist activity at TrkB in E17 rat primary cortical neurons assessed as TrkB phosphorylation at 817 at 500 nM after 15 mins by immunoblotting; assay type: functional, cell-based; details: Cerebral cortex neuron
In short: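 Rat cortical neurons from E17 embryos, 13 DIV, were treated with 500 nM compound for 15 min. Lysates were run on 10% SDS-PAGE and immunoblotted with p-TrkB Y817 antibody at 1:20,000–40,000.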

[13] = test system: Mus musculus; assay: Neuroprotective activity in C57BL/6J mouse assessed as inhibition of kainic acid-induced caspase 3 activation in hippocampus region at 5 mg/kg, po administered 2 to 8 hrs prior to kainic acid challenge measured after 8 hrs by immunoblotting; assay type: functional, organism-based; design: dose 5 mg/kg
[14] = test system: HEK293; assay: Cytotoxicity against human HEK293 cells assessed as inhibition of cell proliferation at up to 50 uM by MTT assay; assay type: cell-based
[15] = test system: Mus musculus; assay: Toxicity in C57BL/6J mouse assessed as pathological changes in kidney at 5 mg/kg, po for 3 weeks; assay type: organism-based; design: dose 5 mg/kg, route oral; details: in vivo, 504 h; in short: as §1
[16] = test system: Mus musculus; assay: Toxicity in C57BL/6J mouse assessed as pathological changes in hippocampus at 5 mg/kg, po for 3 weeks; assay type: organism-based; design: dose 5 mg/kg, route oral; details: in vivo, 504 h; in short: as §1
[17] = test system: Mus musculus; assay: Neuroprotective activity in po dosed C57BL/6J mouse assessed as TrkB phosphorylation in brain by titration assay; assay type: functional, organism-based
[18] = test system: Mus musculus; assay: Antidepressant activity in TrkB F616A knock in mouse assessed as reduction of immobility time at 5 mg/kg, po administered for 21 days by forced swim test assay in presence of TrkB F616A inhibitor 1NMPP1; assay type: functional, organism-based; design: dose 5 mg/kg
[19] = target: BDNF/NT-3 growth factors receptor (Rattus norvegicus) (UniProt Q63604); assay: Agonist activity at TrkB in E16 rat embryonic cortical neurons assessed as inhibition of glutamate-induced caspase 3 activation at 50 to 500 nM after 30 mins followed by 16 hrs of 50 uM glutamate-challenge by ELISA; assay type: functional; in short: as §2
[20] = Cytotoxicity at E17 rat primary cortical neurons assessed as cell death at 5 uM by LDH assay; assay type: cell-based; details: cerebral cortex neuron
[21] = test system: Mus musculus; assay: Toxicity in C57BL/6J mouse assessed as affect on complete blood count analysis at 5 mg/kg, po for 3 weeks; assay type: organism-based; design: dose 5 mg/kg, route oral; details: in vivo, 504 h; in short: as §1
[22] = test system: Mus musculus; assay: Neuroprotective activity in C57BL/6J mouse assessed as inhibition of kainic acid-induced caspase 3 activation in hippocampus region at 5 mg/kg, po administered 2 to 8 hrs prior to kainic acid challenge measured after 4 hrs by immunoblotting; assay type: functional, organism-based; design: dose 5 mg/kg
[23] = test system: Mus musculus; assay: Toxicity in C57BL/6J mouse assessed as pathological changes in brain cortex at 5 mg/kg, po for 3 weeks; assay type: organism-based; design: dose 5 mg/kg, route oral; details: in vivo, 504 h; in short: as §1
[24] = test system: Mus musculus; assay: Toxicity in C57BL/6J mouse assessed as pathological changes in lungs at 5 mg/kg, po for 3 weeks; assay type: organism-based; design: dose 5 mg/kg, route oral; details: in vivo, 504 h; in short: as §1
[25] = test system: Mus musculus; assay: Agonist activity at TrkB in C57BL/6J mouse brain lysate assessed as TrkB phosphorylation at Y817 at 5 mg/kg, po administered for 21 days by immunoblotting; assay type: functional, organism-based; design: dose 5 mg/kg; in short: as §3
[26] = test system: Mus musculus; assay: Toxicity in C57BL/6J mouse assessed as pathological changes in muscle at 5 mg/kg, po for 3 weeks; assay type: organism-based, Muscle tissue; design: dose 5 mg/kg, route oral; details: in vivo, 504 h; in short: as §1
[27] = test system: Mus musculus; assay: Agonist activity at TrkB in C57BL/6J mouse brain assessed as TrkB 706 phosphorylation at 1 mg/kg, po at 1 to 2 hrs by immunoblotting; assay type: functional, organism-based; design: dose 1 mg/kg; in short: as §4
[28] = test system: Mus musculus; assay: Antidepressant activity in C57BL/6J mouse assessed as decrease in immobility at 5 mg/kg, po administered for 21 days measured last 4 mins of total 6 mins observation time by forced swim test; assay type: functional, organism-based; design: dose 5 mg/kg
In short: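 Male C57BL/6J mice, 2–3 months old, were gavaged with saline or compound at 5 mg/kg for 21 days. Mice were acclimated to the test room for 2 days. There was no pre-swim. Each mouse swam for 6 min in a 16 cm cylinder of water 14 cm deep at 24 °C. Immobility was scored blind over the last 4 min; mean ± SEM, ANOVA.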

[29] = test system: Mus musculus; assay: Neuroprotective activity in TrkB F616A knock in mouse assessed as inhibition of kainic acid-induced caspase 3 activation in brain homogenates at 5 mg/kg, po administered 4 hrs prior to kainic acid challenge measured after 4 days by immunoblotting in presence of TrkB F616A inhibitor 1NMPP1; assay type: functional, organism-based; design: dose 5 mg/kg
In short: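 TrkB F616A knock-in mice, 2–3 months old, were given 1NMPP1 at 25 µM in drinking water one day beforehand. They were then gavaged with compound at 5 mg/kg, followed 4 h later by kainic acid at 20 mg/kg. Brains were taken 4 days later, homogenized and ultracentrifuged. 40 µg of supernatant was immunoblotted.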

With `O=c1cc(-c2ccccc2)oc2c(O)c(O)ccc12` [7,8-DIHYDROXYFLAVONE] as the compound, how does the Activity [1] read?
The Activity was “Non-toxic”.

And the Activity [2]?
The Activity was “Active”.

What about the Activity [3] of the same compound?
The Activity was “Non-toxic”.

What about the Activity [4] of the same compound?
The Activity was “Active”.

What about the inhibition [5] of the same compound?
Its inhibition is “Active”.

And the Activity [6]?
The Activity was “inactive”.

What about the Activity [7] of the same compound?
The Activity was “Active”.

What about the Activity [8] of the same compound?
Its Activity is “Non-toxic”.

And the Activity [9]?
The Activity was “Non-toxic”.

What about the Activity [10] of the same compound?
Its Activity is “Non-toxic”.

And the Activity [11]?
The Activity was “Non-toxic”.

And the Activity [12]?
Its Activity is “Active”.

What about the inhibition [13] of the same compound?
The inhibition was “Active”.

And the Activity [14]?
Its Activity is “Non-toxic”.

And the Activity [15]?
Its Activity is “Non-toxic”.

What about the Activity [16] of the same compound?
The Activity was “Non-toxic”.

What about the Activity [17] of the same compound?
The Activity was “Dose-dependent effect”.

And the Activity [18]?
Its Activity is “inactive”.

And the Activity [19]?
The Activity was “Active”.

And the Activity [20]?
The Activity was “Non-toxic”.

What about the Activity [21] of the same compound?
Its Activity is “Non-toxic”.

What about the inhibition [22] of the same compound?
Its inhibition is “Active”.

What about the Activity [23] of the same compound?
The Activity was “Non-toxic”.

What about the Activity [24] of the same compound?
The Activity was “Non-toxic”.

What about the Activity [25] of the same compound?
The Activity was “Active”.

What about the Activity [26] of the same compound?
The Activity was “Non-toxic”.

What about the Activity [27] of the same compound?
The Activity was “Active”.

What about the Activity [28] of the same compound?
Its Activity is “Active”.

And the inhibition [29]?
The inhibition was “inactive”.
